High-throughput results (PubChem)
Hits are enriched below; roughly 2% of the tested compounds scored in any of these assays.
TRPML3_agonist: human mucolipin-3 channel agonism. activation, % at 3 µM. actives 0.29% (n = 220,000). HEK293 TRPML3-YFP, Fluo-8 calcium fluorescence; 100% = the carbachol control signal. Q8TDD5;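 active = activation above its plate's cutoff, the mean activation of the plate's test wells plus 3 SD, cut at about 12% in these data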;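 note: 0% = DMSO only wells and 100% = carbachol wells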
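system = HEK293 cells stably carrying human TRPML3-YFP | doses = one concentration, 3 µM nominal, 0.3% DMSO | timing = dye loading 1 h 37 °C then 30 min ambient, 125 s read | detection = Fluo-8 calcium dye fluorescence, ex 470-495, em 515-575 nm | benchmarks = high control carbachol 87 µM, low control DMSO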
GPR7_antagonist: human neuropeptides B/W receptor 1 antagonism; P48145; GPR7-expressing cells, fluorescence antagonist assay; inhibition, % at 4.4 µM; actives 1.1% (n = 290,000); AID 1861; in the data active = inhibition above about 16%, passing the limit was not always enough;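 note: cells stimulated with the agonist NPW; 0% = agonist with vehicle and 100% = vehicle without agonist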
CRFR2-BP_ag: CRF-BP/CRF-R2 complex agonism; actives 0.46% (n = 350,000); AID 588473; HEK293 CRF-R2/CRF-BP, calcium dye fluorescence (FLIPR); percent of saturating CRF peptide response; activation, % at 13.2 µM;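 active = activation of at least 50%, plus an integration ratio under a set limit after plate pattern correction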;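 note: plate controls were neutral control wells without compound for no effect and CRF at EC100 for full effect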
CRFR2-BP_antag: CRF-BP/CRF-R2 complex antagonism; actives 0.59% (n = 350,000); inhibition, % at 11.8 µM; HEK293 CRF-R2/CRF-BP, CRF-induced calcium fluorescence;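 active = inhibition of the ligand-induced calcium signal above about 50% at the single tested concentration, limit read from the data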
TRPN1_ag: agonists of zebrafish TRPN1 channel. activation, % at 3 µM. HEK293 zebrafish TRPN1-YFP, Fluo-8 calcium fluorescence; 100% = response to 87 µM carbachol. AID 1424. actives 0.18% (n = 220,000);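 active = activation above its plate's cutoff, the mean activation of test wells on that plate plus 3 SD, cut at about 19% in these data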;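 note: 0% = DMSO alone and 100% = 87 µM carbachol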
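Assay system: Zebrafish TRPN1-YFP in HEK293 cells | Incubation: Dye loading 1 h at 37 °C, then 30 min room temperature | Measured by: Kinetic Fluo-8 fluorescence, ex 470-495, em 515-575 nm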
GPR7_antag_cf: confirmation of human GPR7 antagonists; actives 52% (n = 2,400); GPR7-expressing cells, calcium fluorescence antagonist mode; AID 1952; shares compounds with GPR7_antagonist; inhibition, % at 4.4 µM; in the data active = inhibition above about 24%;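 note: stimulated with the GPR7 agonist NPW; 0% = agonist plus vehicle and 100% = vehicle alone without agonist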
MCHR1_antag: MCHR1 (human) antagonism in GPR7 counter-screen; shares compounds with GPR7_antagonist; MCHR1-expressing cells, fluorescence antagonist assay; inhibition, % at 4.4 µM; actives 62% (n = 2,400); AID 2148; in the data active = inhibition above about 22%;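 note: 0% = vehicle with agonist and 100% = vehicle without agonist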
Numbers without * were called inactive; . = not tested or not shown.

SMILES TRPML3_agonist GPR7_antagonist CRFR2-BP_ag CRFR2-BP_antag TRPN1_ag GPR7_antag_cf MCHR1_antag
CC(=O)c1cccc(NC(=O)c2cc(=O)[nH]c3ccc(S(=O)(=O)N4CCOCC4)cc23)c1 . . -2.5 -3.9 . . .
O=C(Oc1ccc2c(c1)O/C(=C\c1ccncc1)C2=O)c1cccs1 1.1 1.9 8.1 -7.0 1.9 . .
O=C1NC(=S)S/C1=C/c1ccc(OC(=O)c2ccco2)cc1 . 27.9* -1.1 44.6 . 16.5 22.7*
COC(=O)C1=C(C)N(Cc2ccccc2)C(=NCc2ccccc2)N[C@H]1c1cccc(F)c1 . 51.4* 3.9 -5.3 . 54.9* 58.7*
Cc1ccc(NC(=O)CNNC(=O)c2cccc([N+](=O)[O-])c2)cc1[N+](=O)[O-] . . -3.3 4.6 . . .
Cc1cc(C)nc(SCc2ccc(C(=O)N/N=C/c3ccncc3)cc2)n1 0.8 -5.0 -1.3 -15.9 0.8 . .
COc1ccc(CC(=O)NC(=S)Nc2ccc(S(=O)(=O)NC(C)(C)C)cc2)cc1 6.5 48.7* 6.9 -38.4 13.4 72.4* 69.8*
C=CCCC(=O)N1CCC(n2nccc2NC(=O)c2ccccc2C)CC1 . -7.0 1.0 -13.8 . . .
COCCCNC(=O)CN(Cc1ccc(Cl)cc1)S(C)(=O)=O 0.6 -5.4 1.4 -11.7 -0.2 . .
CCOc1cc(CNC2CCCC2)cc(Cl)c1OCc1ccc(F)cc1 1.4 25.3* -0.7 -31.2 0.1 49.2* 54.3*
CCOC(=O)c1cc(S(=O)(=O)Nc2cccc(OC)c2)cn1C . -0.3 -1.0 10.2 . . .
CCOc1ccc(N/C(SCc2cccc([N+](=O)[O-])c2)=C(/C#N)C(N)=O)cc1 -1.4 -7.7 -3.5 -4.0 -0.5 . .
COc1cccc(CNC(=O)C2=Cc3cccc(OC)c3OC2)c1 1.0 33.5* -0.1 7.1 0.1 3.6 20.9
CCCN(c1ccc(C(=O)OC)cc1)S(=O)(=O)c1ccccc1 11.3 -15.3 -2.0 15.3 -2.1 . .
CCOc1ccc([N+](=O)[O-])cc1CNC1CCCCCCC1 . 54.0* -1.6 -19.0 . 38.2* 20.7
CC(=O)c1ccc(NC(=S)NC(=O)/C=C/c2ccc(F)cc2)cc1 . 47.8* -0.8 -15.8 . 10.6 12.8
